Experimental data taken from ChEMBL document CHEMBL4665779, “Novel 2-Substituted 3-Hydroxy-1,6-dimethylpyridin-4(1H)-ones as Dual-Acting Biofilm Inhibitors of Pseudomonas aeruginosa” (J Med Chem, 2020).

Key:
[1] = test system: Pseudomonas aeruginosa; assay: Inhibition of biofilm formation in multidrug resistant Pseudomonas aeruginosa 1129 at 20 uM relative to control; assay type: functional
[2] = test system: Pseudomonas aeruginosa; assay: Inhibition of biofilm formation in multidrug resistant Pseudomonas aeruginosa 1167 at 10 uM relative to control; assay type: functional
[3] = test system: Vero; assay: Cytotoxicity against African green monkey Vero cells assessed as reduction in cell viability up to 50 uM after 16 hrs by MTT assay; assay type: cell-based; conditions: chlorocebus sabaeus
How it was run: (§1)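 Vero or LO2 cells were seeded at 5000–15000 cells/well for 16 h, PBS-washed, then exposed to compound in DMEM at 37 °C and 5% CO2 for 16 h. MTT (20 μL of 5 mg/mL) was added for 3 h, and formazan was dissolved in DMSO and read at 570 nm. Triplicate; mean ± SD.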

[4] = target: Elastase (Pseudomonas aeruginosa (strain ATCC 15692 / PAO1 / 1C / PRS 101 / LMG12228)) (UniProt P14756); assay: Inhibition of lasB fluorescence in Pseudomonas aeruginosa PAO1 transfected with GFP by measuring fluorescence intensity every 15 mins for 12 hrs by microtiter plate reader assay; conditions: dose microM 1.25-20, time 12.0 hrs
How it was run: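 PAO1-gfp, PAO1-lasB-gfp, PAO1-rhlA-gfp or PAO1-pqsA-gfp reporters were grown overnight in LB, then diluted in ABTGC medium to OD600 0.02, with compound at 1.25–20 μM. Controls were 0.1% DMSO and a blank. OD600 and GFP fluorescence (ex 485/em 535 nm) were read every 15 min for at least 12 h at 37 °C; triplicate.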

[5] = test system: Pseudomonas aeruginosa; assay: Inhibition of biofilm formation in multidrug resistant Pseudomonas aeruginosa 1121 at 20 uM relative to control; assay type: functional
[6] = test system: Pseudomonas aeruginosa; assay: Antibiofilm activity against Pseudomonas aeruginosa PAO1 assessed as inhibition of biofilm formation after 18 hrs by crystal violet staining based assay; assay type: functional, organism-based; conditions: PAO1, 18 h
[7] = test system: Pseudomonas aeruginosa; assay: Antibiofilm activity against Pseudomonas aeruginosa PAO1 assessed as inhibition of biofilm formation at 20 uM after 24 hrs by crystal violet staining based assay relative to control; assay type: functional
How it was run: (§2)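 PAO1 (OD600 0.05) was cultured in ABTGC medium at 37 °C for 24 h with compound (1.25–20 μM for the dose series). Wells were PBS-washed three times, methanol-fixed for 30 min, air-dried, and stained with 0.1% crystal violet for 30 min. Stain was solubilized in 33% acetic acid and read at 570 nm. Compound stocks were […]. Run in triplicate.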

[8] = test system: Pseudomonas aeruginosa; assay: Antibiofilm activity against Pseudomonas aeruginosa PAO1 harboring sigma factor-Pvds mutant assessed as inhibition of biofilm formation at 20 uM relative to control; assay type: functional
[9] = test system: Pseudomonas aeruginosa; assay: Inhibition of biofilm formation in multidrug resistant Pseudomonas aeruginosa FB at 20 uM relative to control; assay type: functional
[10] = test system: Pseudomonas aeruginosa; assay: Inhibition of biofilm formation in multidrug resistant Pseudomonas aeruginosa FB at 1.25 uM relative to control; assay type: functional
[11] = test system: Pseudomonas aeruginosa; assay: Inhibition of biofilm formation in multidrug resistant Pseudomonas aeruginosa 1121 at 1.25 uM relative to control; assay type: functional
[12] = test system: Pseudomonas aeruginosa; assay: Inhibition of biofilm formation in multidrug resistant Pseudomonas aeruginosa 1121 at 2.5 uM relative to control; assay type: functional
[13] = test system: Pseudomonas aeruginosa; assay: Antibiofilm activity against Pseudomonas aeruginosa PAO1 assessed as reduction in biofilm mass after 24 hrs by microtiter plate assay; assay type: functional, organism-based; conditions: dose microM 1.25-20, time 24.0 hrs; how it was run: as §2
[14] = test system: Pseudomonas aeruginosa; assay: Antibacterial activity against Pseudomonas aeruginosa infected in human L02 assessed as cell survival at 20 uM pretreated for 24 hrs followed by cell addition and measured 4 hrs post-infection by MTT assay (reference value: 40.7%); assay type: functional; conditions: time 28 hrs
[15] = Growth inhibition of Pseudomonas aeruginosa PAO1 at 512 uM by CLSI-based broth microdilution method
How it was run: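 Broth microdilution following CLSI standards: two-fold serial dilutions were made in Mueller-Hinton broth and inoculated with P. aeruginosa to a final OD600 of 0.05. The top final concentration is printed as […].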

[16] = test system: Pseudomonas aeruginosa; assay: Inhibition of biofilm formation in multidrug resistant Pseudomonas aeruginosa FB at 2.5 uM relative to control; assay type: functional
[17] = test system: Pseudomonas aeruginosa; assay: Inhibition of biofilm formation in multidrug resistant Pseudomonas aeruginosa 1121 at 5 uM relative to control; assay type: functional
[18] = test system: Pseudomonas aeruginosa PAO1; assay: Induction of iron chelation in Pseudomonas aeruginosa PAO1 assessed as increase in iron deficiency by measuring change in total ferric ion concentration at 10 uM by inductively coupled plasma mass spectrometry (reference value: 1.91 +/- 0.8 uM)
How it was run: (§3)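 PAO1 (OD600 0.05) was diluted 1:100 into ABTGC medium and grown 24 h at 37 °C with shaking, with compound; DFP at 20 μM was the reference. Pellets were washed twice in HEPES and lysed with lysozyme in 50 mM HEPES plus sonication for 30 min. Lysates were digested with 1 M nitric acid, centrifuged, and analysed by ICP-MS. Mean ± SD, triplicate.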

[19] = test system: Pseudomonas aeruginosa; assay: Inhibition of swarming motility of Pseudomonas aeruginosa PAO1 measured after 16 hrs; assay type: functional, organism-based; conditions: dose microM 1.25-20, time 16.0 hrs
How it was run: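 LB plates with 0.5% agar, 0.5% casamino acids and 0.5% glucose contained compound at 0–20 μM. Plates were dried 1 h, then 1 μL PAO1 (OD600 1) was spotted on the centre. Incubation was 16 h at 37 °C; three independent experiments.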

[20] = test system: L02; assay: Cytotoxicity against human L02 cells assessed as reduction in cell viability up to 50 uM after 16 hrs by MTT assay; assay type: cell-based; conditions: l02, 16 h; how it was run: as §1
[21] = test system: Pseudomonas aeruginosa; assay: Inhibition of biofilm formation in multidrug resistant Pseudomonas aeruginosa FB at 5 uM relative to control; assay type: functional
[22] = test system: Pseudomonas aeruginosa; assay: Inhibition of biofilm formation in multidrug resistant Pseudomonas aeruginosa 1129 at 1.25 uM relative to control; assay type: functional
[23] = test system: Pseudomonas aeruginosa; assay: Antibacterial activity against Pseudomonas aeruginosa infected in human L02 assessed as increase in cell survival pretreated for 24 hrs followed by cell addition and measured 4 hrs post-infection by MTT assay; assay type: functional, organism-based; conditions: dose microM 1.25-20, time 28.0 hrs
How it was run: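 P. aeruginosa cultures were grown with 0, 1.25, 2.5, 5, 10 or 20 μM compound for 24 h at 37 °C with shaking. Washed cells (in DMEM) were infected at MOI 100 for 4 h. Bacteria were then killed with 500 μg/mL gentamycin for 2 h, and cells were given 500 μg/mL MTT for 16 h. Formazan was dissolved in DMSO and read at 570 nm.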

[24] = test system: Pseudomonas aeruginosa; assay: Inhibition of biofilm formation in multidrug resistant Pseudomonas aeruginosa 1129 at 2.5 uM relative to control; assay type: functional
[25] = test system: Pseudomonas aeruginosa; assay: Inhibition of biofilm formation in multidrug resistant Pseudomonas aeruginosa 1121 at 10 uM relative to control; assay type: functional
[26] = test system: Pseudomonas aeruginosa PAO1; assay: Induction of iron chelation in Pseudomonas aeruginosa PAO1 assessed as increase in iron deficiency by measuring change in total ferric ion concentration at 1.25 uM by inductively coupled plasma mass spectrometry (reference value: 1.91 +/- 0.8 uM); how it was run: as §3
[27] = test system: Pseudomonas aeruginosa; assay: Antibacterial activity against Pseudomonas aeruginosa infected in African green monkey Vero cells assessed as cell survival at 20 uM pretreated for 24 hrs followed by cell addition and measured 4 hrs post-infection by MTT assay (reference value: 41.5%); assay type: functional; conditions: time 28 hrs

Elastase (Pseudomonas aeruginosa (strain ATCC 15692 / PAO1 / 1C / PRS 101 / LMG12228)), sequence (P14756 198-498 limits assumed): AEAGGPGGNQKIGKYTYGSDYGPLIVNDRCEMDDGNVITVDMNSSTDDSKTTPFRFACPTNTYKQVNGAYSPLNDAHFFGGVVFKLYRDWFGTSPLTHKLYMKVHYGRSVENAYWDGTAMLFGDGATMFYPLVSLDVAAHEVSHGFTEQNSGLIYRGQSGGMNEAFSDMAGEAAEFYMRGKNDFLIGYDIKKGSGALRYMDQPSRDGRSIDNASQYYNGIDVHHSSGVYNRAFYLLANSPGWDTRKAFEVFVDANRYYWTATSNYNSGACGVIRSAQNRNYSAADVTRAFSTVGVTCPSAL

Question: Which inhibition at 20 µM [1] does the source give for `CCCCCCC(=O)NCc1c(O)c(=O)cc(C)n1C` here?
Answer: 40%

Question: And the inhibition at 10 µM [2]?
Answer: 47.4%

Question: What about the Activity [3] of the same compound?
Answer: Non-Toxic

Question: What about the inhibition [4] of the same compound?
Answer: Dose-dependent effect

Question: What about the inhibition at 20 µM [5] of the same compound?
Answer: 23.2%

Question: What about the IC50 [6] of the same compound?
Answer: 6.57 µM

Question: What about the inhibition at 20 µM [7] of the same compound?
Answer: 68.7%

Question: And the inhibition at 20 µM [8]?
Answer: 20%

Question: What about the inhibition at 20 µM [9] of the same compound?
Answer: 14.4%

Question: And the inhibition at 1.25 µM [10]?
Answer: -5.12%

Question: What about the inhibition at 1.25 µM [11] of the same compound?
Answer: 11.8%

Question: And the inhibition at 2.5 µM [12]?
Answer: 7.68%

Question: What about the Activity [13] of the same compound?
Answer: Dose-dependent effect

Question: What about the survival at 20 µM [14] of the same compound?
Answer: 89.9%

Question: What about the “growth inhibition (GI)” value [15] of the same compound?
Answer: Non-Toxic

Question: And the inhibition at 2.5 µM [16]?
Answer: -8.67%

Question: And the inhibition at 5 µM [17]?
Answer: 10.6%

Question: And the Activity [18]?
Answer: 0.97 µM

Question: What about the inhibition [19] of the same compound?
Answer: Dose-dependent effect

Question: What about the Activity [20] of the same compound?
Answer: Non-Toxic

Question: What about the inhibition at 5 µM [21] of the same compound?
Answer: 3.57%

Question: And the inhibition at 1.25 µM [22]?
Answer: 12.7%

Question: What about the Activity [23] of the same compound?
Answer: Dose-dependent effect

Question: What about the inhibition at 2.5 µM [24] of the same compound?
Answer: 21.3%

Question: And the inhibition at 10 µM [25]?
Answer: 4.41%

Question: What about the Activity [26] of the same compound?
Answer: 1.55 µM

Question: What about the survival at 20 µM [27] of the same compound?
Answer: 96.4%
